# Measurements from PMC6391190 (Pharmacological research, 2019).
# Several values for one entry are separate records, joined by “and”; a condition that tells them apart may be missing. Identical values can stand only once. Entries after “also recorded” stand apart in the source; their conditions may differ.
# Experiments:
# [1] = test system: BCRP; assay: qPCR of BCRP mRNA in BeWo trophoblast cells; format: cell-based, human; conditions: for inhibition of AEA-mediated down-regulation of BCRP mRNA: 0.1 μM, co-treatment with AEA 10 μM; for reversal of the effects of AEA on BCRP: SB366791 1 μM, GW6471 5 μM, GW9662 5 μM, PD98059
# [2] = test system: BCRP; assay: Hoechst 33342 transport; format: cell-based, human
# [3] = test system: BCRP; assay: Zearalenone transport with HPLC measurement in BeWo cells; format: cell-based, human; conditions: for percent efflux of zearalenone: BeWo
# [4] = test system: syncytialization-related genes (hCGα, syncytin-1, syncytin-2); assay: qPCR of syncytialization-related genes in human term placental explants; format: cell-based
# Summary of the method: (§1)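 Term placental explants were cultured 24 h with AEA (1 μM, 0.05% ethanol final), replenished after 12 h. Explants were snap-frozen and homogenized in RNAzol (bead homogenizer, 4 min, 40 Hz). Reverse transcription used 1000 ng RNA with random primers and MultiScribe (25°C 10 min, 37°C 120 min, 85°C 5 min), then qPCR. Values are means of 3 placentas (3-6 samples each) ± SE.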
# [5] = test system: BeWo cells; conditions: for effect alone on BeWo cell viability: AEA 10 μM or Ko143 1 μM alone, data not shown
# [6] = test system: BCRP promoter; assay: ChIP of p-CREB binding to the BCRP promoter in BeWo cells; format: cell-based, human; conditions: 1 h
# [7] = test system: BCRP; assay: Western blot of BCRP protein in human term placental explants; format: cell-based; conditions: AEA 1 μM, 24 h, densitometry
# [8] = test system: BCRP; assay: qPCR of BCRP mRNA in human term placental explants; format: cell-based; conditions: AEA 1 μM, 24 h
# Summary of the method: as §1
# [9] = test system: BCRP; assay: Western blot of BCRP protein in BeWo cells; format: cell-based, human; conditions: AEA 10 μM, 24 h
# Summary of the method: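 BeWo cells exposed 24 h to AEA (10 μM) or vehicle; AEA was dissolved in ethanol. Cells were lysed in 20 mM Tris-HCl, 150 mM NaCl, 5 mM EDTA, 1% Triton X-100 with protease inhibitor cocktail. Western blotting detected BCRP at 72 kDa, with β-actin (42 kDa) as the loading control. Densitometry was performed.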
# [10] = test system: intracellular cAMP; assay: Measurement of intracellular cAMP; format: cell-based, human; conditions: 1 h, BeWo
# [11] = test system: BCRP; assay: BODIPY-glyburide Transwell transport across BeWo monolayers; format: cell-based, human; conditions: for reduction of transepithelial transport of BODIPY-glyburide: after 2 h
# [12] = test system: human placental explants; assay: Morphology of placental explants; format: cell-based; conditions: anandamide treatment; data not shown
# [13] = cited from earlier work
# [14] = test system: CREB; assay: Western blot of CREB phosphorylation in BeWo cells; format: cell-based, human; conditions: 1 h
# [15] = test system: syncytialization markers (hCGβ, syncytin-2, syncytin-1, hCGα); assay: qPCR of syncytialization markers in BeWo trophoblast cells; format: cell-based, human
# Summary of the method: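 BeWo cells took AEA (ethanol vehicle) either at 10 μM over a time course (including 18, 24 and 48 h, with time-matched vehicle controls) or at 0.01-10 μM for 24 h. Cells were scraped into RNAzol and homogenized. Reverse transcription used 1000 ng RNA with random primers (25°C 10 min, 37°C 120 min, 85°C 5 min), followed by qPCR; mean ± SE, n = 4.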
# [16] = test system: BeWo cells
# [17] = AEA 1 μM, 24 h, human term placental explants
# [18] = forskolin 50 μM, 24h, data not shown
molecule,measurement,setting,value
Nc1ncnc2c1nc(Br)n2[C@@H]1O[C@@H]2COP(=O)(O)O[C@H]2[C@H]1O [8-Br-cAMP],attenuation of AEA down-regulation of BCRP expression and efflux activity,"[1]; 8-Br-cAMP 1 mM, 24 h with AEA 10 μM, 24 h, BeWo",abrogated; also recorded: completely attenuated
same,prevention of AEA lowering of Hoechst 33342 efflux,"[2]; 8-Br-cAMP 1 mM with AEA 10 μM, 24 h, BeWo",completely prevented
same,effect itself on Hoechst 33342 transport,"[2]; 8-Br-cAMP 1 mM, 24 h, BeWo",no effect
"CCCCC/C=C\C/C=C\C/C=C\C/C=C\CCCC(=O)NCCO [AEA, anandamide]",percent efflux of zearalenone,"[3]; AEA 10 μM, 24 h",33%
same,reduction of hCGα mRNA expression,[4]; [17],48%
same,reduction of syncytin-1 mRNA expression,[4]; [17],25%
same,syncytin-2 mRNA expression,"[4]; AEA treatment of placental explants, data not shown",unchanged
same,effect alone on BeWo cell viability,[5],Neither Ko143 nor AEA alone affected
same,decrease of p-CREB binding to the BCRP promoter,[6]; AEA 10 μM,68%
same,down-regulation of BCRP protein,[7],30%
same,reduction of BCRP mRNA expression,[8],46%
same,BCRP protein expression,[9],reduced protein expression
same,basal intracellular levels of cAMP,"[10]; AEA 10 μM, control 34.8",12.4 pmol/mg protein
same,intracellular levels of cAMP,[10]; forskolin 50 μM + AEA 10 μM,"8,250 pmol/mg protein"
same,reduction of transepithelial transport of BODIPY-glyburide,"[11]; AEA 10 μM, 24 h",20%
same,time of maximal reduction of BCRP mRNA,"[1]; AEA 10 μM, BeWo, return to control levels by 48 h",24 h
same,lowest concentration at which repression of BCRP was observed,[1]; BeWo cells,10 nM
same,decrease of BCRP mRNA expression,"[1]; all AEA concentrations between 0.01 μM and 10 μM, 24 h, BeWo",30-50%
same,changes to the morphology of the explants,[12],did not induce any visible changes
same,effect on ability of BeWo cells to efflux Hoechst 33342,[2]; AEA 10 μM present during uptake and efflux phase (untreated cells),did not impact
same,BCRP efflux activity (percent efflux of Hoechst 33342),"[2]; AEA 10 μM, 24 h pre-treatment, BeWo",15%
same,half-life in vivo,[13],< 5 min
same,forskolin-induced phosphorylation of CREB,[14]; AEA 10 μM co-treated with forskolin 50 μM,completely inhibited; also recorded: abolished
same,p-CREB relative to total CREB protein,[14]; AEA 10 μM,no p-CREB was detected
same,lowering of hCGβ mRNA expression,"[15]; AEA 0.01 μM, 24 h, BeWo",71%
same,lowering of syncytin-2 mRNA expression,"[15]; AEA 1 μM, 24 h, BeWo",40%
same,decrease of hCGβ mRNA expression,"[15]; AEA 10 μM, 18 and 24 h, BeWo",40-50%
same,decrease of syncytin-2 mRNA expression,"[15]; AEA 10 μM, 18 and 24 h, BeWo",40-50%
same,expression of syncytin-1 or hCGα mRNAs,"[15]; BeWo cells, data not shown",did not alter
same,reduction in the intracellular concentration of AEA,"[16]; human, 30 min, 100 nM",44%
COc1ccc(C(=O)c2c(C)n(CCN3CCOCC3)c3cc(I)ccc23)cc1 [AM630],inhibition of AEA-mediated down-regulation of BCRP mRNA,"[1]; 24 h, BeWo",abrogated; also recorded: completely inhibited
COc1cc(CNC(=O)CCCC/C=C/C(C)C)ccc1O [Capsaicin],effect on BCRP expression,"[1]; capsaicin 1 μM, 24 h, BeWo, data not shown",no effect
CCC(=O)NC[C@H](Cc1ccc(OCCc2nc(-c3ccccc3)oc2C)cc1)N/C(C)=C\C(=O)c1ccc(C(F)(F)F)cc1 [GW6471],reversal of the effects of AEA on BCRP,"[1]; BeWo, data not shown",none of these chemicals reversed the effects of AEA
O=C(Nc1ccccc1)c1cc([N+](=O)[O-])ccc1Cl [GW9662],reversal of the effects of AEA on BCRP,"[1]; BeWo, data not shown",none of these chemicals reversed the effects of AEA
CCOc1ccc(-c2nc3ccc(-c4nc5ccc(N6CCN(C)CC6)cc5[nH]4)cc3[nH]2)cc1 [Hoechst 33342],percent efflux of Hoechst 33342 taken up,"[2]; vehicle-treated/control BeWo cells, Hoechst 33342 5 μM",35% and 33%
COc1ccc2c3c([nH]c2c1)[C@H](CC(C)C)N1C(=O)[C@H](CCC(=O)OC(C)(C)C)NC(=O)[C@@H]1C3 [Ko143],percent efflux of zearalenone,[3]; Ko143 1 μM,49%
same,effect alone on BeWo cell viability,[5],Neither Ko143 nor AEA alone affected
same,reduction of transepithelial transport of BODIPY-glyburide,"[11]; Ko143 1 μM, present during assay",32%
same,BCRP efflux activity (percent efflux of Hoechst 33342),"[2]; Ko143 1 μM present during assay, BeWo",8%
same,effect on AEA retention,"[16]; Ko143 1 μM, 3H-AEA 100 nM, BeWo",had no impact
COc1cccc(-c2cc(=O)c3ccccc3o2)c1N [PD98059],reversal of the effects of AEA on BCRP,"[1]; BeWo, data not shown",none of these chemicals reversed the effects of AEA
COc1cccc(NC(=O)/C=C/c2ccc(Cl)cc2)c1 [SB366791],reversal of the effects of AEA on BCRP,"[1]; BeWo, data not shown",none of these chemicals reversed the effects of AEA
"C[C@H]1CCCC(=O)CCC/C=C/c2cc(O)cc(O)c2C(=O)O1 [ZLN, zearalenone]",percent efflux of accumulated zearalenone,"[3]; vehicle-treated BeWo cells, zearalenone 50 μM",71%
C=C[C@@]1(C)CC(=O)[C@]2(O)[C@@]3(C)[C@@H](O)CCC(C)(C)[C@@H]3[C@H](O)[C@H](OC(C)=O)[C@@]2(C)O1 [forskolin],reduction in p-CREB binding to the BCRP promoter,[6]; co-treatment with AEA 10 μM and forskolin 50 μM,12%
same,intracellular levels of cAMP,[10]; forskolin 50 μM,"12,800 pmol/mg protein"
same,inhibition of AEA-mediated reduction of BCRP transcription,[1]; [18],partially inhibited
same,effect on AEA-mediated reduction of Hoechst 33342 efflux,[2]; [18],had no effect
same,CREB phosphorylation,[14]; forskolin 50 μM,consistently increased
Cc1c(C(=O)NN2CCCCC2)nn(-c2ccc(Cl)cc2Cl)c1-c1ccc(Cl)cc1 [rimonabant],inhibition of AEA-mediated down-regulation of BCRP mRNA,"[1]; 24 h, BeWo",only partially inhibited
"C[C@H]1CCC[C@H](O)CCCCCc2cc(O)cc(O)c2C(=O)O1 [α-ZRN, α-zearalanol]","LC50 values, AEA",[5]; human,27.4 ± 9.1 µM
same,"LC50 values, Ko143",[5]; human,36.0 ± 10.1 µM
Lucifer yellow,percent of Lucifer yellow rejection,"[11]; Lucifer yellow 20 μM, BeWo monolayer integrity",95.3 ± 3.7%
